Data on eight compounds can be found in ChEMBL document CHEMBL3108754, “Herbicidin congeners, undecose nucleosides from an organic extract of Streptomyces sp. L-9-10” (J Nat Prod, 2014).

One series relates to MCF7. As to the kind of experiment: Cytotoxicity against human MCF7 cells. It counts as functional, cell-based.
Series [1] has as its system HEK293. As to the kind of experiment: Inhibition of TNF-alpha-induced NF-kappaB activity in HEK293 cells assessed as cell survival at 50 uM after 6 hrs by luciferase reporter gene assay. Particulars: Homo sapiens. In kind it is cell-based. The method, boiled down:
(§1)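 HEK293 reporter cells were tested under the NF-κB assay conditions: TNF-α activation at 2 ng/mL and 6 h exposure to compounds. Values are cytotoxic IC50 or % survival at 50 μM.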

The subject of series [2] is Radical scavenging activity. As to the kind of experiment: Antioxidant activity assessed as DPPH radical scavenging activity. It counts as functional. (Loss of DPPH colour is used to gauge radical scavenging.)
A further series relates to Streptomyces. Put plainly: Antimicrobial activity against Streptomyces 85E at 80 ug/disk after 30 hrs by hyphae formation inhibition assay. It counts as functional, organism-based.
The subject of series [3] is HEK293. As to the kind of experiment: Inhibition of TNF-alpha-induced NF-kappaB activity in HEK293 cells at 50 uM after 6 hrs by luciferase reporter gene assay. It counts as cell-based. Particulars: Homo sapiens. The method, boiled down: (§2)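 Stable NF-κB luciferase reporter HEK293 cells were seeded at 20×10^3 cells/well in DMEM with 10% FBS, penicillin/streptomycin and 2 mM L-glutamine, grown 48 h, then given fresh medium and compounds. Cells were activated with human recombinant TNF-α at 2 ng/mL (0.14 nM) for 6 h, washed, lysed, and read by luciferase luminescence. Values are IC50 for inhibiting TNF-induced activity, or % inhibition at 50 μM.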
For orientation: Reporter assays use an easily measured gene product as a stand-in for the process of interest.

A short description of series [4]: Inhibition of TNF-alpha-induced NF-kappaB activity in HEK293 cells after 6 hrs by luciferase reporter gene assay. In kind it is cell-based. Particulars: Homo sapiens, HEK293, 6 h. The method, boiled down:
as §2

For series [5], the target named is Nitric oxide synthase, inducible (Homo sapiens) (UniProt P35228). As to the kind of experiment: Inhibition of iNOS (unknown origin).
Nitric oxide synthase, inducible (Homo sapiens), sequence (P35228 whole entry): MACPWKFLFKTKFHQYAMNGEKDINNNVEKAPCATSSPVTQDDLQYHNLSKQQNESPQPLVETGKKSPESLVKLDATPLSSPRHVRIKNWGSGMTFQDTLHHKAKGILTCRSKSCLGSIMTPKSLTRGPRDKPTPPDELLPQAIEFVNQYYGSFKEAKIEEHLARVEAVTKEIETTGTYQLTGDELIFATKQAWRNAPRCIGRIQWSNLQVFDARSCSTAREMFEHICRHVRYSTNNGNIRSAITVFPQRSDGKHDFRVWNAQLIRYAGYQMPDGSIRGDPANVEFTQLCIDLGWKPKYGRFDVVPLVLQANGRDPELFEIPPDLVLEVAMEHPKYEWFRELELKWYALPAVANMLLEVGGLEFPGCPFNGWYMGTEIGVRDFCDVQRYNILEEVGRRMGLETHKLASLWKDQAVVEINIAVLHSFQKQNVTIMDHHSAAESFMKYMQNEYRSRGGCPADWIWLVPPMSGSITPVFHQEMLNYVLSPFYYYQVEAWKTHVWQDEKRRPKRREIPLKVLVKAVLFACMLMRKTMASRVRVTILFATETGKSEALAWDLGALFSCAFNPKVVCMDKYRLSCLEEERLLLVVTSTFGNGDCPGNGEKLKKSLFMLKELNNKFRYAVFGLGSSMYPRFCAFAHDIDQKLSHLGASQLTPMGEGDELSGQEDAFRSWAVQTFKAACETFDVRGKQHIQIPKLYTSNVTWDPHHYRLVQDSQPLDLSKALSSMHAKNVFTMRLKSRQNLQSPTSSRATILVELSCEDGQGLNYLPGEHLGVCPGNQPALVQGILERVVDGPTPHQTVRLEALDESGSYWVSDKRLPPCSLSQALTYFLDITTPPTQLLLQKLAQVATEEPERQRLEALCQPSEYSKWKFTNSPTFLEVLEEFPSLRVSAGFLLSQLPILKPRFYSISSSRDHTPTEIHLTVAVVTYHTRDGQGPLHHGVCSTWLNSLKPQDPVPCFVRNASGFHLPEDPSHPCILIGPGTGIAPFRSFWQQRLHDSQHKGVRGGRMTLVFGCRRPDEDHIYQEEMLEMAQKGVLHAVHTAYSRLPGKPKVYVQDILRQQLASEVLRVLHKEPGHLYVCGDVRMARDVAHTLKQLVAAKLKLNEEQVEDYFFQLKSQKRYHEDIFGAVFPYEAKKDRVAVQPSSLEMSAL
For series [6], the system named is HEK293. As to the kind of experiment: Cytotoxicity against HEK293 cells. It counts as cell-based. Particulars: Homo sapiens. The method, boiled down:
as §1

The subject of the next series is NF-kappaB. Put plainly: Selectivity ratio of IC50 for HEK293 cells to IC50 for NF-kappaB activity in HEK293 cells. In kind it is ADME, cell-based. Particulars: human, read-out: Ratio IC50. In outline: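 HEK293 (Panomic) cells stably carrying an NF-κB luciferase reporter, grown in DMEM with 10% FBS, penicillin/streptomycin and 2 mM L-glutamine, seeded at 20×10^3 per well, then left 48 h. Medium renewed, cells given a range of compound concentrations plus TNF-α at 2 ng/mL (0.14 nM) for 6 h. Lysates read by luciferase luminescence. Cytotoxicity IC50 run under the same conditions.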

Molecules are shown by their SMILES. The source made the active and inactive calls. No cut-off for these calls is given here.

In general, inhibition refers to the share of the control response that was lost under treatment. In general, IC50 refers to the concentration needed to halve the response being measured. In the case of `COC(=O)[C@H]1O[C@@H]2C[C@H]3O[C@@H](n4cnc5c(N)ncnc54)[C@H](OC)[C@H]3O[C@@]2(O)[C@@H](O)[C@@H]1O`, the result (with MCF7; in series [2]; with Streptomyces) was inactive. For the same compound, in the series with HEK293 [1], the cell survival was found to be 95.6%. This compound also returned an inhibition in the series on HEK293 [3] of 94.2%. In addition, the values for the half-inhibitory concentration (IC50) (in series [4]; with HEK293 [6]) were 2900 nM and more than 50000 nM, respectively. In addition, in series [5], the inhibition entry was “inactive”.

For `COC(=O)[C@H]1O[C@@H]2C[C@H]3O[C@@H](n4cnc5c(N)ncnc54)[C@H](OC)[C@H]3O[C@@]2(O)[C@H](O)[C@@H]1O`, the outcome (with MCF7; in [2]; in the series with Streptomyces) was inactive. In the series with HEK293 [1], the cell survival came to 53%. Also, the inhibition with HEK293 [3] is 92.2%. The IC50 in [4] was determined as 3200 nM; in the series with HEK293 [6], 43700 nM. Moreover, the inhibition entry in [5] is “inactive”.

In the case of `C/C=C(\C)C(=O)O[C@H]1[C@H](O)[C@@H](C(=O)OC)O[C@@H]2C[C@H]3O[C@@H](n4cnc5c(N)ncnc54)[C@H](OC)[C@H]3O[C@]21O`, the result (in the series with MCF7; in [2]; in the series with Streptomyces) was inactive. The cell survival with HEK293 [1] came out at 59.8%. This compound displayed an inhibition with HEK293 [3] of 83.4%. Also, the IC50 turned out to be 500 nM in series [4] and 2300 nM with HEK293 [6]. Further, the inhibition result in series [5] was “inactive”.

Regarding `Cc1ccc(S(=O)(=O)N[C@@H](Cc2ccccc2)C(=O)CCl)cc1` [TPCK], the selectivity ratio with NF-kappaB stood at 2. The IC50 in [4] came to 3800 nM; with HEK293 [6] it was 11100 nM.

On to `C/C=C(\C)C(=O)O[C@H]1[C@H](O)[C@@H](C(=O)OC)O[C@@H]2C[C@H]3O[C@@H](n4cnc5c(N)ncnc54)[C@H](O)[C@H]3O[C@]21O`, for which the result (in the series with MCF7; in series [2]; in the series on Streptomyces) was inactive. Besides, in the series on HEK293 [1], the cell survival turned out to be 42.3%. In the series with HEK293 [3], the inhibition was found to be 92.4%. The IC50 came to 4900 nM in [4] and 2200 nM with HEK293 [6]. The inhibition entry in series [5] was “inactive”.

For the compound `C/C=C(\CO)C(=O)O[C@H]1[C@H](O)[C@@H](C(=O)OC)O[C@@H]2C[C@H]3O[C@@H](n4cnc5c(N)ncnc54)[C@H](OC)[C@H]3O[C@]21O`, the result (in the series on MCF7; in [2]; in the series on Streptomyces) was inactive. Further, in the series with HEK293 [1], the cell survival is 45.8%. The inhibition with HEK293 [3] came out at 80.9%. The 50% inhibitory concentration (IC50) is 1800 nM in [4] and 2700 nM in the series with HEK293 [6]. For the same compound, the inhibition entry in [5] was “inactive”.

Consider `Cc1ccc(S(=O)(=O)/C=C/C#N)cc1`, for which, in the series with NF-kappaB, the selectivity ratio stood at 2. Moreover, the values for the half-inhibitory concentration (IC50) (in series [4]; in the series on HEK293 [6]) were 2000 nM and 3800 nM, respectively.

For the compound `COC(=O)[C@@H]1CC(O)(O)[C@]2(O)O[C@@H]3[C@@H](OC)[C@H](n4cnc5c(N)ncnc54)O[C@@H]3C[C@H]2O1`, the outcome (with MCF7; in series [2]; with Streptomyces) was inactive. Besides, the cell survival with HEK293 [1] turned out to be 45.1%. Also, the inhibition in the series on HEK293 [3] is 96.2%. Besides, the half-maximal inhibitory concentration (IC50) in series [4] came out at 2400 nM; in the series on HEK293 [6], 13700 nM. In addition, in [5], the inhibition entry is “inactive”.
